Data reported in publication PMC6601336 (ACS chemical biology, 2019).
Substitutions are numbered along the chain they refer to.

Tests used:
LasR T75V/A127W = target: T1, LasR T75V/A127W (Pseudomonas aeruginosa, UniProt P25084, A127W/T75V); assay: E. coli lasB-lux reporter assay, LasR T75V/A127W; assay type: cell-based
T1 sequence (P25084 1-239 T75V/A127W): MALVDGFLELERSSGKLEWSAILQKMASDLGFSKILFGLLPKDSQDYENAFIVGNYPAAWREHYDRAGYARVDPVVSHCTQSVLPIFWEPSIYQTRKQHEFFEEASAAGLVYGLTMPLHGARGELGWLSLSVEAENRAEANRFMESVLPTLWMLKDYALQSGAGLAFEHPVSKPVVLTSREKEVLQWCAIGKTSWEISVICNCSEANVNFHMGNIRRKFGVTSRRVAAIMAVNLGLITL

WT LasR [1] = target: T2, WT LasR (Pseudomonas aeruginosa, UniProt P25084); assay: P. aeruginosa PA14 rhlA-mNG reporter assay, WT lasR; assay type: cell-based, Pseudomonas aeruginosa PA14; conditions: ΔlasI P. aeruginosa PA14, 10 μM
T2 sequence (P25084 1-239): T1 sequence (P25084 1-239 T75V/A127W) with V75T, W127A
Method in brief: (§1)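 P. aeruginosa PA14 lasI strains carried WT or T75V/Y93F/A127W lasR at the native chromosomal locus and a chromosomal prhlA-mNG fusion. Overnight cultures were diluted 1:1000 in LB with test compound at 10 μM and grown at 37°C for 8 h. Cells were pelleted and resuspended in PBS. Fluorescence was read at ex 485/em 535 nm, with A600 measured in parallel. n=3, SEM; multiple t-tests.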

LasR Y93F/A127W = target: T3, LasR Y93F/A127W (Pseudomonas aeruginosa, UniProt P25084, A127W/Y93F); assay: E. coli lasB-lux reporter assay, LasR Y93F/A127W; assay type: cell-based
T3 sequence (P25084 1-239 Y93F/A127W): T1 sequence (P25084 1-239 T75V/A127W) with V75T, Y93F

LasR T75V = target: T4, LasR T75V (Pseudomonas aeruginosa, UniProt P25084, T75V); assay: E. coli lasB-lux reporter assay, LasR T75V; assay type: cell-based
T4 sequence (P25084 1-239 T75V): T1 sequence (P25084 1-239 T75V/A127W) with W127A

WT LasR [2] = target: T2, WT LasR; assay: E. coli lasB-lux reporter assay, WT LasR; assay type: cell-based
WT LasR LBD = target: T5, WT LasR LBD (Pseudomonas aeruginosa, UniProt P25084); assay: Protein solubility assay, WT LasR LBD produced in E. coli; assay type: cell-based; conditions: 10 μM compound
T5 sequence (P25084 1-173 limits assumed): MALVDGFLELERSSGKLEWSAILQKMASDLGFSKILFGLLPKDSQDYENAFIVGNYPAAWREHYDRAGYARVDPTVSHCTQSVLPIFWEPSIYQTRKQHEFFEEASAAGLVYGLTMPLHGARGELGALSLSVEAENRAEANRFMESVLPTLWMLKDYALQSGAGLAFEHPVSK
Method in brief: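 E. coli BL21(DE3) with plasmid-borne 6xHis-WT LasR LBD were grown overnight, diluted 1:500 in LB with ampicillin and grown to OD600 0.5. Cells were induced with 1 mM IPTG plus test compound at 10 μM final, then shaken 4 h at 25°C or 37°C. Whole-cell lysate and soluble fractions were compared by band intensity. Fraction soluble = soluble band / whole-cell lysate band.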

luciferase = assay: Off-target inhibition of luciferase in the E. coli lasB-lux reporter strain; assay type: cell-based; conditions: high concentrations (>10 μM)
LasR T75V/Y93F/A127W [3] = target: T6, LasR T75V/Y93F/A127W (Pseudomonas aeruginosa, UniProt P25084, A127W/T75V/Y93F); assay: P. aeruginosa PA14 rhlA-mNG reporter assay, lasR T75V/Y93F/A127W; assay type: cell-based, Pseudomonas aeruginosa PA14; conditions: ΔlasI P. aeruginosa PA14, 10 μM
T6 sequence (P25084 1-239 T75V/Y93F/A127W): T1 sequence (P25084 1-239 T75V/A127W) with Y93F
Method in brief: as §1

LasR T75V/Y93F/A127W [4] = target: T6, LasR T75V/Y93F/A127W; assay: Pyocyanin assay, ΔlasI strain with LasR T75V/Y93F/A127W; assay type: cell-based, Pseudomonas aeruginosa PA14; conditions: 10 μM
Method in brief: (§2)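 Overnight LB cultures of PA14 lasI (WT lasR) or lasI lasR T75V/Y93F/A127W were grown at 37°C, diluted (100 μL into 3 mL LB) and shaken 8 h at 37°C. They were then diluted 2 μL into 2 mL LB with DMSO or compound and shaken 17 h at 37°C. OD600 was read, then supernatant OD695 after centrifugation. Pyocyanin = OD695/OD600. n=3, SEM.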

LasR Y93F = target: T7, LasR Y93F (Pseudomonas aeruginosa, UniProt P25084, Y93F); assay: E. coli lasB-lux reporter assay, LasR Y93F; assay type: cell-based
T7 sequence (P25084 1-239 Y93F): T1 sequence (P25084 1-239 T75V/A127W) with V75T, Y93F, W127A

LasR T75V/Y93F = target: T8, LasR T75V/Y93F (Pseudomonas aeruginosa, UniProt P25084, T75V/Y93F); assay: E. coli lasB-lux reporter assay, LasR T75V/Y93F; assay type: cell-based
T8 sequence (P25084 1-239 T75V/Y93F): T1 sequence (P25084 1-239 T75V/A127W) with Y93F, W127A

LasR T75V/Y93F/A127W [5] = target: T6, LasR T75V/Y93F/A127W; assay: E. coli lasB-lux reporter assay, LasR T75V/Y93F/A127W; assay type: cell-based
WT LasR [6] = target: T2, WT LasR; assay: Pyocyanin assay, ΔlasI strain with WT LasR; assay type: cell-based, Pseudomonas aeruginosa PA14; conditions: 10 μM
Method in brief: as §2

LasR R61A = target: T9, LasR R61A (Pseudomonas aeruginosa, UniProt P25084, R61A); assay: E. coli lasB-lux reporter assay, LasR R61A; assay type: cell-based
T9 sequence (P25084 1-239 R61A): T1 sequence (P25084 1-239 T75V/A127W) with R61A, V75T, W127A

WT LasR [7] = assay: E. coli lasB-lux reporter assay, WT LasR; assay type: cell-based, Pseudomonas aeruginosa; conditions: LasR T75V, Y93F and A127W single mutations, each relative to WT LasR
LasR LBD T75V/Y93F/A127W = target: T10, LasR LBD T75V/Y93F/A127W (Pseudomonas aeruginosa, UniProt P25084, A127W/T75V/Y93F); assay: Thermal shift assay, LasR LBD T75V/Y93F/A127W:BB0126; assay type: binding; conditions: for effect of excess ligand on Tm: LasR LBD T75V/Y93F/A127W:BB0126 with 10 μM excess ligand
T10 sequence (P25084 1-173 T75V/Y93F/A127W limits assumed): T5 sequence (P25084 1-173 limits assumed) with T75V, Y93F, A127W
Method in brief: (§3)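 6xHis-LasR LBD (WT or T75V/Y93F/A127W) was expressed in E. coli BL21(DE3) with 1 mM IPTG and 100 μM ligand (4 h, 25°C), then purified by Ni-NTA and size exclusion. Ligand-bound protein at 5 μM in 20 mM Tris-HCl pH 8, 200 mM NaCl, 1 mM DTT, with DMSO or 10 μM ligand, stood 15 min at room temperature. SYPRO Orange was added just before the run. Heating from 25 to 99°C at 0.05°C/s; fluorescence on ROX setting.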

LasR LBD = target: T11, LasR LBD (Pseudomonas aeruginosa, UniProt P25084); assay: Thermal shift assay, LasR LBD:BB0126; assay type: binding
T11 sequence (P25084 1-173 limits assumed): T5 sequence (P25084 1-173 limits assumed)
Method in brief: as §3

Compound | EC50 (LasR T75V/A127W) | activation of prhlA-mNG (WT LasR [1]) | EC50 (LasR T75V) | EC50 (WT LasR [2]) | soluble WT LasR LBD (WT LasR LBD; induction at 25°C) | off-target inhibition of luciferase (luciferase) | activation of prhlA-mNG (LasR T75V/Y93F/A127W [3]) | pyocyanin production (LasR T75V/Y93F/A127W [4]) | EC50 (LasR T75V/Y93F) | EC50 (LasR T75V/Y93F/A127W [5]) | pyocyanin production (WT LasR [6]) | effect of excess ligand on Tm (LasR LBD T75V/Y93F/A127W) | further results
O=C(CCCOc1cccc(Br)c1)N[C@H]1C[C@@H]2C[C@@H]2C1=O (relative stereo) [BB0020, 4-(3-bromophenoxy)-N-(rel-(1S,3S,5S)-2-oxobicyclo[3.1.0]hexan-3-yl)butanamide] | 20 nM | activated prhlA-mNG | 15 nM | 6 nM | yielded soluble WT LasR LBD | caused off-target inhibition of luciferase | activated the reporter | activated both LasR alleles equally | 20 nM | 20 nM | activated both LasR alleles equally |  | EC50 (LasR Y93F/A127W): 100 nM; EC50 (LasR Y93F): 15 nM
CS(=O)(=O)c1cccc(OCCCC(=O)N[C@H]2C[C@@H]3C[C@@H]3C2=O)c1 (relative stereo) [BB0126, 4-(3-(methylsulfonyl)phenoxy)-N-(rel-(1S,3S,5S)-2-oxobicyclo[3.1.0]hexan-3-yl)butanamide] | 50 nM | not in response to BB0126 | 1500 nM | > 3100 nM | yielded soluble WT LasR LBD | caused off-target inhibition of luciferase | activated the reporter | responded to BB0126 | 600 nM | 50 nM |  | further enhanced the Tm | EC50 (LasR R61A): > 10000 nM; fold lower EC50 with the mutations (WT LasR [7]): 2-to 6 fold; Tm (LasR LBD T75V/Y93F/A127W; LasR LBD T75V/Y93F/A127W:BB0126 without additional ligand): 46.8 °C; soluble WT LasR LBD (WT LasR LBD; induction at 37°C): significantly less soluble; melting temperature peak (LasR LBD; LasR LBD:BB0126 in the presence of excess BB0126 (10 μM)): 49.9 °C; thermal stability of the complex (LasR LBD; LasR LBD:BB0126 without additional ligand): unstable above room temperature
CCCCCCCCCC(=O)CC(=O)N[C@H]1CCOC1=O [3OC12HSL, N-3-oxo-dodecanoyl-L-homoserine lactone, reference compound] |  |  |  |  | yielded soluble WT LasR LBD |  |  |  |  |  | induced pyocyanin production | had no effect | stabilization by exogenous ligand (LasR LBD; LasR LBD:BB0126 with 10 μM exogenous 3OC12HSL): highly effective at binding to and stabilizing the LasR LBD
